Active and inactive are the calls of the source.
system: P388; experiment: Antitumor activity against mouse P388 cells allografted in mouse assessed as increase of median life span at 200 mg/kg, ip on day 1, 5 and 9 measured up to 60 days relative to control; assay type: functional; details: route intraperitoneal
Method in brief: (§1)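 BDF1 or CDF1 mice inoculated ip with ascitic P388 leukemia cells. Dosing ip on days 1, 5 and 9. Deaths recorded for 60 days; % increase in median life span over controls. "Cures" are survivors/total at 60 days.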

SMILES	ILS at 200 mg/kg
CN(C)CCCCCNc1ccc(NCCCCCN(C)C)c2c1C(=O)c1ccccc1C2=O	0%
NCCNc1ccc(NCCN)c2c1C(=O)c1ccccc1C2=O	145%

system: not listed separately; experiment: Therapeutic index, ratio of MTD for mouse P388 cells allografted ip dosed mouse to MED for mouse P388 cells allografted in ip dosed mouse administered as single dose; assay type: organism-based; details: in vivo, read-out: TI
Method in brief: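 Therapeutic index is MTD/MED for ip dosing, either single or once every 4 days ×3. MTD is the 10% lethal dose in normal mice over 21 days. MED is the dose giving a 40% life-span increase in P388-bearing mice. Both come from log dose-response regression lines.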

SMILES	selectivity ratio
COc1cccc2c1C(=O)c1c(O)c3c(c(O)c1C2=O)C[C@@](O)(C(C)=O)C[C@@H]3O[C@H]1C[C@H](N)[C@H](O)[C@H](C)O1 [DAUNORUBICIN]	10

system: B16; experiment: Antitumor activity against mouse B16 cells allografted in BDF1 mouse assessed as disease cure at 50 mg/kg, ip on day 1 to 9 measured up to 80 days; assay type: functional, organism-based; parameters: dose 50 mg/kg; details: not given
Method in brief: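 BDF1 mice implanted ip with homogenate from 0.05 g of B16 tumor, then dosed ip on days 1-9. Deaths recorded for 80 days; "cures" scored as survivors/total at 80 days.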

SMILES	Activity
O=C1c2c(O)ccc(O)c2C(=O)c2c(NCCN3CCNCC3)ccc(NCCN3CCNCC3)c21	inactive
CNCCNCCNc1ccc(NCCNCCNC)c2c1C(=O)c1c(O)ccc(O)c1C2=O	inactive
CCCNCCNc1ccc(NCCNCCC)c2c1C(=O)c1c(O)ccc(O)c1C2=O	inactive
O=C1c2c(O)ccc(O)c2C(=O)c2c(NCCNCCNCCO)ccc(NCCNCCNCCO)c21	inactive
CCN(CC)CCCC(C)Nc1ccc(NC(C)CCCN(CC)CC)c2c1C(=O)c1c(O)ccc(O)c1C2=O (centres undefined)	inactive

system: P388; experiment: Antitumor activity against mouse P388 cells allografted in mouse assessed as increase of median life span at 50 mg/kg, ip on day 1, 5 and 9 measured up to 60 days relative to control; assay type: functional; details: route intraperitoneal; method in brief: as §1

SMILES	ILS at 50 mg/kg
CCCNCCNc1ccc(NCCNCCC)c2c1C(=O)c1c(O)ccc(O)c1C2=O	36%
CN(C)CCNc1ccc(NCCN(C)C)c2c1C(=O)c1c(O)ccc(O)c1C2=O	122%
O=C1c2c(O)ccc(O)c2C(=O)c2c(NCCNCC(O)CO)ccc(NCCNCC(O)CO)c21 (centres undefined)	> 422%

system: P388; experiment: Antitumor activity against mouse P388 cells allografted in mouse assessed as disease cure at 200 mg/kg, ip on day 1, 5 and 9 measured up to 60 days; assay type: functional, organism-based; parameters: dose 200 mg/kg; details: not given
Method in brief: (§2)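 BDF1 or CDF1 mice inoculated ip with ascitic P388 leukemia cells, dosed ip on days 1, 5 and 9. Deaths recorded for 60 days; "cures" taken as number of survivors/total at 60 days.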

SMILES	Activity
CN(C)CCCCCNc1ccc(NCCCCCN(C)C)c2c1C(=O)c1ccccc1C2=O	inactive
NCCNc1ccc(NCCN)c2c1C(=O)c1ccccc1C2=O	inactive

system: P388; experiment: Antitumor activity against mouse P388 cells allografted in ip dosed mouse assessed as minimum effective dose administered as single dose; assay type: functional; details: read-out: MED
Method in brief: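 Drug given ip to P388 tumor-bearing mice, either once as a single dose or once each 4 days for three injections. Minimum effective dose defined as the dose giving 40% increase in life span over control, read from regression lines of log dose-response data.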

SMILES	minimal effective dose
COc1cccc2c1C(=O)c1c(O)c3c(c(O)c1C2=O)C[C@@](O)(C(C)=O)C[C@@H]3O[C@H]1C[C@H](N)[C@H](O)[C@H](C)O1 [DAUNORUBICIN]	0.52 mg/kg

system: B16; experiment: Antitumor activity against mouse B16 cells allografted in BDF1 mouse assessed as increase of median life span at 50 mg/kg, ip on day 1 to 9 measured up to 80 days relative to control; assay type: functional; details: route intraperitoneal
Method in brief: (§3)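 BDF1 mice implanted ip with a homogenate from 0.05 g of B16 tumor. Test agent given ip on days 1-9. Deaths recorded for 80 days. Result is % increase in median life span over untreated controls. "Cures" are survivors/total at 80 days.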

SMILES	ILS at 50 mg/kg
O=C1c2c(O)ccc(O)c2C(=O)c2c(NCCN3CCNCC3)ccc(NCCN3CCNCC3)c21	103%
CNCCNCCNc1ccc(NCCNCCNC)c2c1C(=O)c1c(O)ccc(O)c1C2=O	122%
CCCNCCNc1ccc(NCCNCCC)c2c1C(=O)c1c(O)ccc(O)c1C2=O	0%
O=C1c2c(O)ccc(O)c2C(=O)c2c(NCCNCCNCCO)ccc(NCCNCCNCCO)c21	35%
CCN(CC)CCCC(C)Nc1ccc(NC(C)CCCN(CC)CC)c2c1C(=O)c1c(O)ccc(O)c1C2=O (centres undefined)	0%
CN(C)CCNc1ccc(NCCN(C)C)c2c1C(=O)c1ccccc1C2=O	39%
NCCNc1ccc(NCCN)c2c1C(=O)c1ccccc1C2=O	100%

system: B16; experiment: Antitumor activity against mouse B16 cells allografted in BDF1 mouse assessed as disease cure at 12.5 mg/kg, ip on day 1 to 9 measured up to 80 days; assay type: functional, organism-based; parameters: dose 12.5 mg/kg; details: not given
Method in brief: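 BDF1 mice implanted ip with a homogenate from 0.05 g of tumor. Dosed ip on days 1–9, with deaths recorded for 80 days. "Cures" counted as survivors/total at 80 days.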

SMILES	Activity
O=C1c2c(O)ccc(O)c2C(=O)c2c(NCCN3CCCC3)ccc(NCCN3CCCC3)c21	inactive
O=C1c2c(O)ccc(O)c2C(=O)c2c(NCCNCC(O)CO)ccc(NCCNCC(O)CO)c21 (centres undefined)	inactive
O=C1c2c(O)ccc(O)c2C(=O)c2c(NCCN3CC3)ccc(NCCN3CC3)c21	inactive

system: P388; experiment: Antitumor activity against mouse P388 cells allografted in mouse assessed as disease cure at 100 mg/kg, ip on day 1, 5 and 9 measured up to 60 days; assay type: functional, organism-based; parameters: dose 100 mg/kg; details: not given
Method in brief: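 BDF or CDF1 mice injected ip with ascitic leukemia cells, then dosed ip on days 1, 5 and 9. Deaths recorded for 60 days. Read-outs: percent increase in median life span over controls, and "cures" as survivors/total at 60 days.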

SMILES	Activity
O=C1c2c(O)ccc(O)c2C(=O)c2c(NCCN3CCNCC3)ccc(NCCN3CCNCC3)c21	inactive
CCN(CC)CCCC(C)Nc1ccc(NC(C)CCCN(CC)CC)c2c1C(=O)c1c(O)ccc(O)c1C2=O (centres undefined)	inactive
O=C1c2c(O)ccc(O)c2C(=O)c2c(NCCN3CCCC3)ccc(NCCN3CCCC3)c21	inactive
O=C1c2c(O)ccc(O)c2C(=O)c2c(NCCO)ccc(NCCO)c21	inactive
Nc1ccc(N)c2c1C(=O)c1ccccc1C2=O	inactive
O=C1c2c(O)ccc(O)c2C(=O)c2c(NCCN3CC3)ccc(NCCN3CC3)c21	inactive

system: B16; experiment: Antitumor activity against mouse B16 cells allografted in BDF1 mouse assessed as increase of median life span at 12.5 mg/kg, ip on day 1 to 9 measured up to 80 days relative to control; assay type: functional; details: route intraperitoneal

SMILES	ILS at 12.5 mg/kg
CN(C)CCNc1ccc(NCCN(C)C)c2c1C(=O)c1c(O)ccc(O)c1C2=O	70%
O=C1c2c(O)ccc(O)c2C(=O)c2c(NCCN3CCCC3)ccc(NCCN3CCCC3)c21	58%
O=C1c2c(O)ccc(O)c2C(=O)c2c(NCCNCC(O)CO)ccc(NCCNCC(O)CO)c21 (centres undefined)	79%
O=C1c2c(O)ccc(O)c2C(=O)c2c(NCCN3CC3)ccc(NCCN3CC3)c21	58%
NCCNc1ccc(NCCN)c2c1C(=O)c1ccccc1C2=O	82%

system: B16; experiment: Antitumor activity against mouse B16 cells allografted in BDF1 mouse assessed as increase of median life span at 6.2 mg/kg, ip on day 1 to 9 measured up to 80 days relative to control; assay type: functional; details: route intraperitoneal; method in brief: as §3

SMILES	ILS at 6.2 mg/kg
O=C1c2ccccc2C(=O)c2c(NCCNCCO)ccc(NCCNCCO)c21 [AMETANTRONE]	129%
CNCCNc1ccc(NCCNC)c2c1C(=O)c1ccccc1C2=O	114%

system: P388; experiment: Antitumor activity against mouse P388 cells allografted in mouse assessed as increase of median life span at 25 mg/kg, ip on day 1, 5 and 9 measured up to 60 days relative to control; assay type: functional; details: route intraperitoneal; method in brief: as §1

SMILES	ILS at 25 mg/kg
O=C1c2ccccc2C(=O)c2c(NCCNCCO)ccc(NCCNCCO)c21 [AMETANTRONE]	154%
CNCCNc1ccc(NCCNC)c2c1C(=O)c1ccccc1C2=O	144%
NCCNc1ccc(NCCN)c2c1C(=O)c1ccccc1C2=O	144%

system: not listed separately; experiment: Toxicity in […] assessed as maximum tolerated dose administered as single dose; assay type: organism-based, P388; details: mouse, in vivo, ip

SMILES	MTD
COc1cccc2c1C(=O)c1c(O)c3c(c(O)c1C2=O)C[C@@](O)(C(C)=O)C[C@@H]3O[C@H]1C[C@H](N)[C@H](O)[C@H](C)O1 [DAUNORUBICIN]	5.2 mg/kg

system: P388; experiment: Antitumor activity against mouse P388 cells allografted in mouse assessed as disease cure at 25 mg/kg, ip on day 1, 5 and 9 measured up to 60 days; assay type: functional, organism-based; parameters: dose 25 mg/kg; details: not given; method in brief: as §2

SMILES	Activity
O=C1c2ccccc2C(=O)c2c(NCCNCCO)ccc(NCCNCCO)c21 [AMETANTRONE]	inactive
NCCNc1ccc(NCCN)c2c1C(=O)c1ccccc1C2=O	inactive

system: P388; experiment: Antitumor activity against mouse P388 cells allografted in mouse assessed as increase of median life span at 100 mg/kg, ip on day 1, 5 and 9 measured up to 60 days relative to control; assay type: functional; details: route intraperitoneal

SMILES	ILS at 100 mg/kg
O=C1c2c(O)ccc(O)c2C(=O)c2c(NCCN3CCNCC3)ccc(NCCN3CCNCC3)c21	133%
CNCCNCCNc1ccc(NCCNCCNC)c2c1C(=O)c1c(O)ccc(O)c1C2=O	120%
O=C1c2c(O)ccc(O)c2C(=O)c2c(NCCNCCNCCO)ccc(NCCNCCNCCO)c21	73%
CCN(CC)CCCC(C)Nc1ccc(NC(C)CCCN(CC)CC)c2c1C(=O)c1c(O)ccc(O)c1C2=O (centres undefined)	30%
CCNc1ccc(NCC)c2c1C(=O)c1ccccc1C2=O	0%
CN(C)CCNc1ccc(NCCN(C)C)c2c1C(=O)c1ccccc1C2=O	68%
O=C1c2c(O)ccc(O)c2C(=O)c2c(NCCN3CCCC3)ccc(NCCN3CCCC3)c21	118%
O=C1c2c(O)ccc(O)c2C(=O)c2c(NCCO)ccc(NCCO)c21	0%
Nc1ccc(N)c2c1C(=O)c1ccccc1C2=O	0%
O=C1c2c(O)ccc(O)c2C(=O)c2c(NCCN3CC3)ccc(NCCN3CC3)c21	185%
O=C1c2ccccc2C(=O)c2c(NCCO)ccc(NCCO)c21	0%
